Molecules are shown by their SMILES. In brackets after ≈: the same amount, converted by molar mass.

Holding throughout (assay type): functional
Holding throughout (details): 168 h

Assay [1] relates to Mycobacterium tuberculosis. As to the kind of experiment: Antimycobacterial activity against multidrug (isoniazid and rifampicin) resistant Mycobacterium tuberculosis 1 incubated for 7 days by rapid direct susceptibility test. The method in brief: (§1)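 Two-fold compound dilutions were mixed with MTB suspension containing 4×10 -3 mg cells per well and incubated at 37 °C in a wet box. MIC was read from the quantity and state of cells in each well under a continuous visual high-magnification system and was re-determined 7 days later.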

Assay [2] relates to Mycobacterium tuberculosis. Put plainly: Antimycobacterial activity against multidrug (isoniazid and rifampicin) resistant Mycobacterium tuberculosis 2 incubated for 7 days by rapid direct susceptibility test. Summed up: as §1
In assay [3] the test system is Mycobacterium tuberculosis. Put plainly: Antimycobacterial activity against rifampicin-resistant Mycobacterium tuberculosis incubated for 7 days by rapid direct susceptibility test. The method in brief:
as §1

By MIC is commonly meant the lowest concentration found to suppress growth. A high value points to a less susceptible organism. Take `CO/N=C1/C(=O)N(Cc2cn(CC(=O)N3CCC[C@@H]4CN(c5c(F)cc6c(=O)c(C(=O)O)cn(C7CC7)c6c5OC)C[C@@H]43)nn2)c2ccccc21`: the MIC in assay [1] was found to be 0.5 µg/mL (≈ 0.716 µM); in assay [2] it was 1 µg/mL (≈ 1.43 µM); in assay [3], 1 µg/mL (≈ 1.43 µM).
Turning to `COc1c(N2C[C@H]3CCCN(C(=O)Cn4cc(CN5C(=O)/C(=N/NC(N)=S)c6ccccc65)nn4)[C@H]3C2)c(F)cc2c(=O)c(C(=O)O)cn(C3CC3)c12`, the results for the minimal inhibitory concentration (MIC) in assay [1], in assay [2] and in assay [3] were 0.25 µg/mL (≈ 0.337 µM), 0.5 µg/mL (≈ 0.673 µM) and 0.25 µg/mL (≈ 0.337 µM), respectively.
With `COc1c(N2C[C@H]3CCCN(C(=O)Cn4cc(CN5C(=O)/C(=N/NC(N)=S)c6cc(F)ccc65)nn4)[C@H]3C2)c(F)cc2c(=O)c(C(=O)O)cn(C3CC3)c12`, the minimum inhibitory concentration (MIC) in assay [1] was 1 µg/mL (≈ 1.31 µM); in assay [2], 2 µg/mL (≈ 2.63 µM); in assay [3], 1 µg/mL (≈ 1.31 µM).
For the compound `COc1c(N2C[C@H]3CCCN(C(=O)Cn4cc(CN5C(=O)C(=O)c6ccccc65)nn4)[C@H]3C2)c(F)cc2c(=O)c(C(=O)O)cn(C3CC3)c12`, the minimal inhibitory concentration (MIC) amounted to 0.5 µg/mL (≈ 0.747 µM) in assay [1], 0.25 µg/mL (≈ 0.373 µM) in assay [2] and 0.5 µg/mL (≈ 0.747 µM) in assay [3].
For `COc1c(N2CCNC(C)C2)c(F)cc2c(=O)c(C(=O)O)cn(C3CC3)c12` (centres undefined) [GATIFLOXACIN], the results for the minimal inhibitory concentration (MIC) in assay [1], in assay [2] and in assay [3] were 0.25 µg/mL (≈ 0.666 µM), 0.5 µg/mL (≈ 1.33 µM) and 1 µg/mL (≈ 2.66 µM), respectively.
Taken in the same sequence, the figures for `NNC(=O)c1ccncc1` [ISONIAZID] were 64 µg/mL (≈ 467 µM), above 128 µg/mL and 0.5 µg/mL (≈ 3.65 µM).
The corresponding values for `COc1c(N2C[C@@H]3CCCN[C@@H]3C2)c(F)cc2c(=O)c(C(=O)O)cn(C3CC3)c12` [MOXIFLOXACIN] are 0.25 µg/mL (≈ 0.623 µM), 0.25 µg/mL (≈ 0.623 µM) and 0.5 µg/mL (≈ 1.25 µM).
On to `CO[C@H]1/C=C/O[C@@]2(C)Oc3c(C)c(O)c4c(O)c(c(/C=N/N5CCN(C)CC5)c(O)c4c3C2=O)NC(=O)/C(C)=C\C=C\[C@H](C)[C@H](O)[C@@H](C)[C@@H](O)[C@@H](C)[C@H](OC(C)=O)[C@@H]1C` [RIFAMPIN], for which the minimal inhibitory concentration (MIC) in assay [1], in assay [2] and in assay [3] was above 128 µg/mL in each case.

The record behind these values is ChEMBL document CHEMBL4364323, “Synthesis and biological evaluation of moxifloxacin-acetyl-1,2,3-1H-triazole-methylene-isatin hybrids as potential anti-tubercular agents against both drug-susceptible and drug-resistant Mycobacterium tuberculosis strains” (Eur J Med Chem, 2019).
